Data from ChEMBL document CHEMBL6177989, “Development of Diaryl Hydrazones for Alleviation of Mitochondrial Oxidative Stress in Preeclampsia” (2025).
Calls of active or inactive are those of the source. The rule behind the calls is not given here.

Experiments:
[1] = Antioxidant activity assessed as trolox equivalent of ORAC radical scavenging activity […] measured every 2 mins for 60 mins by UV-Vis / fluorescence plate reader based analysis; type: functional
Outline: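 ORAC: fluorescein with AAPH, fluorescence read 30 times; net AUC relative to AAPH control and no-AAPH maximum. Compounds at 80 μM; Trolox calibration (3.125–100 μM) of percent scavenging vs ln concentration gives Trolox equivalent concentration. 25 °C; mean ± SD, three independent repeats.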

[2] = Antioxidant activity assessed as trolox equivalent of DPPH radical scavenging activity […] measured every 15 mins for 60 mins by absorbance based assay; type: functional
Outline: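 DPPH radical scavenging by absorbance at 25 °C, compounds at 200 μM antioxidant concentration. Percent scavenging from control vs sample absorbance; 60 min value divided by 60 min Trolox value to give Trolox equivalents. Mean ± SD, four independent repeats.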

[3] = Antioxidant activity assessed as trolox equivalent of ABTS radical scavenging activity at […] measured up to 12 mins by absorbance based analysis; type: functional
Outline: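 ABTS radical generated 12–24 h before assay; compounds tested at 500 μM final antioxidant concentration; absorbance read on plate reader at 25 °C. Percent scavenging standardized to Trolox scavenging to give Trolox equivalents; mean ± SD of three independent repeats.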

[4] = tested on: HTR-8/SVneo; assay: Antioxidant activity in H2O2 induced human HTR-8/SVneo cells assessed as reduction in sFLT-1 protein expression at 0.1 to 50 uM preincubated for 30 mins followed by H2O2 addition and measured after 20 hrs by ELISA method; type: functional, cell-based; conditions: dose 0.1-50 µM, time 20.5 hrs
Outline: (§1)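 HTR-8/SVneo cells in RPMI with 5% FBS, 37 °C, 5% CO2, pretreated 30 min with 0.1–50 μM compound, then 100 μM H2O2 for 20 h with compound present throughout. Supernatant sFLT-1 measured by human VEGFR1 ELISA; MitoTEMPO as reference antioxidant; 5 repeat experiments.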

[5] = Antioxidant activity in H2O2 induced human HTR-8/SVneo cells assessed as reduction in sFLT-1 protein expression at 0.1 to 50 uM preincubated for 30 mins followed by H2O2 addition and measured after 20 hrs by ELISA method relative to MitoTEMPO; type: functional; set-up: scale not given: the % may be the effect or the level left; conditions: dose 0.1-50 µM, time 20.5 hrs; outline: as §1
[6] = Antioxidant activity in H2O2 induced human HTR-8/SVneo cells assessed as reduction in mitochondrial derived ROS production at 50 uM preincubated for 30 mins followed by H2O2 addition and measured after 20 hrs by MitoSOX red staining based immunofluorescence analysis relative to control; type: functional; set-up: scale not given: the % may be the effect or the level left; conditions: time 20.5 hrs
Outline: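 HTR8 cells pretreated 30 min with 50 μM compound, then 100 μM H2O2 for 20 h. Mitochondrial superoxide imaged with MitoSOX Red by fluorescence microscopy at 20×; OD per cell surface area over 3 high-power fields per sample, n = 4 per group; median [IQR], Mann–Whitney U test.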

| Compound | Activity [1] | Activity [2] | Activity [3] | Activity [4] | Activity [5] [%] | Activity [6] [%] |
| --- | --- | --- | --- | --- | --- | --- |
| C/C(=N\Nc1cc(C)ccc1C)c1ccc([N+](=O)[O-])cc1 | Active | Weak_effect | Weak_effect | – | – | – |
| CN(C)c1ccc(/C=N/Nc2cccc(C(F)(F)F)c2)cc1 | Active | Active | Active | Active | 10 | 50 |
| COc1ccc(N/N=C(\C)c2ccc([N+](=O)[O-])cc2)cc1 | Active | Weak_effect | Weak_effect | – | – | – |
| Fc1c(F)c(F)c(/C=N/Nc2ccc(C(F)(F)F)cc2)c(F)c1F | Active | Active | Active | Active | – | – |
| COc1ccc(/C=N/Nc2ccc(C(F)(F)F)cc2)c(O)c1 | Active | Active | Active | Active | – | – |
| COc1ccc(N/N=C/c2ccc(/C=N/Nc3ccc(OC)cc3)cc2)cc1 | Active | Active | Active | – | – | – |
| CN(C)c1ccc(/C=N/Nc2ccccc2C(F)(F)F)cc1 | Active | Active | Active | Active | – | – |
| COc1ccc(/C=N/Nc2cccc(C(F)(F)F)c2)cc1OC | Active | Active | Active | Active | 10 | – |
| COc1ccc(N/N=C(\C)c2cc3ccc(OC)cc3oc2=O)cc1 | Active | Active | Active | – | – | – |
| COc1ccc(N/N=C/c2ccc3ccccc3c2)cc1 | Active | Active | Active | – | – | – |
| COc1ccc(N/N=C/c2ccc([N+](=O)[O-])cc2)cc1 | Active | – | – | – | – | – |
| C/C(=N\Nc1ccccc1)c1ccc(Cl)cc1 | Active | Active | Active | – | – | – |
| C/C(=N\Nc1ccccc1)c1ccc(C)cc1 | Active | Active | Active | – | – | – |
| O=[N+]([O-])c1cccc(N/N=C/c2ccc3ccccc3c2)c1 | Weak_effect | Active | Active | – | – | – |
| CN(C)c1ccc(/C=N/Nc2ccc(C(F)(F)F)cc2)cc1 | Active | Active | Active | Active | – | – |
| COc1ccc(/C(C)=N/Nc2ccccc2)c(O)c1 | Active | Active | Active | – | – | – |
| Cc1ccc(C)c(N/N=C/c2ccc3ccccc3c2)c1 | Active | Active | Active | – | – | – |
| C(=N\Nc1ccccc1)/c1ccc2ccccc2c1 | Active | Active | Active | – | – | – |
| O=[N+]([O-])c1ccc(/C=N/Nc2cccc(C(F)(F)F)c2)cc1 | Active | Active | Active | Active | – | – |
| C(=N\Nc1ccccc1)/c1c[nH]c2ccccc12 | Active | Active | Active | – | – | – |
| Clc1ccc(N/N=C/c2ccc3ccccc3c2)cc1 | – | Active | Active | – | – | – |
| FC(F)(F)c1cccc(N/N=C/c2ccc(/C=N/Nc3cccc(C(F)(F)F)c3)cc2)c1 | Active | Active | Active | Active | – | – |
| FC(F)(F)c1ccccc1N/N=C/c1c2ccccc2cc2ccccc12 | Weak_effect | Active | Active | – | – | – |
| C/C(=N\Nc1cc(C)ccc1C)c1cccc([N+](=O)[O-])c1 | Active | Weak_effect | Weak_effect | – | – | – |
